Data reported in ChEMBL document CHEMBL1649079, “Pipecolic acid derivatives as small-molecule inhibitors of the Legionella MIP protein” (J Med Chem, 2011).
Active and inactive are the calls of the source. No cut-off for these calls is given here.

Legend:
[1] = biological target: Outer membrane protein MIP (Legionella pneumophila, UniProt Q70YI1)
[2] = biological target: T1, Peptidyl-prolyl cis-trans isomerase FKBP1A (Homo sapiens, UniProt P62942); assay: Inhibition of PPIase activity of human FKBP12 expressed in Escherichia coli by spectrophotometry
In short: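 Chymotrypsin-coupled PPIase assay using 20 nM FKBP12 and 40 μM succinyl-Ala-Phe-Pro-Phe-4-nitroanilide. Enzyme and substrate preincubated with or without various inhibitor concentrations for 4 min at 10 °C in 35 mM HEPES/NaOH, pH 7.8.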

Legionella pneumophila [3] = assay: Antibacterial activity against wild type Legionella pneumophila Philadelphia-1 JR32 infected in human U937 cells at 50 uM after 24 to 48 hrs; type: functional, organism-based; conditions: U-937
In short: (§1)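 U937 macrophage-like cells infected at MOI 10, with or without 50 μM compound kept present throughout incubation. Extracellular bacteria killed with gentamicin 2 h post-infection. Infection samples plated on BCYE agar for CFU counts immediately and after 24 and 48 h.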

Legionella pneumophila [4] = assay: Antibacterial activity against MIP protein-deficient Legionella pneumophila JR32-2 infected in human U937 cells at 50 uM after 24 to 48 hrs; type: functional, organism-based
In short: as §1

Escherichia coli = assay: Antibacterial activity against Escherichia coli HB101 infected in human U937 cells at 50 uM after 24 to 48 hrs; type: functional, cell-based; conditions: U-937
In short: as §1

[5] = biological target: T1, Peptidyl-prolyl cis-trans isomerase FKBP1A; assay: Inhibition of FKBP12

T1 sequence (P62942 whole entry): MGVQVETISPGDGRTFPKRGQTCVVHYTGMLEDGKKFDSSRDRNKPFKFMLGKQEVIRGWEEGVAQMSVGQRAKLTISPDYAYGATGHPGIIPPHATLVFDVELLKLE
Sequence of Outer membrane protein MIP (Q70YI1 21-233 limits assumed): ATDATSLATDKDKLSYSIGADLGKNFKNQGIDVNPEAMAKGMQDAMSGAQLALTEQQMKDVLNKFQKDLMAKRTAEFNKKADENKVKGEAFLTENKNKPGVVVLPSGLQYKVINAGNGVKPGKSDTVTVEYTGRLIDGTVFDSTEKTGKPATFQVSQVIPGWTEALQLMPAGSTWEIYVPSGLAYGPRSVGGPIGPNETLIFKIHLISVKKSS

Compound | IC50 [1] [µM] | IC50 [2] [µM] | other results
CCC(C)C(=O)C(=O)N1CCCCC1C(=O)OC(CCc1ccccc1)c1ccccc1 (stereo not drawn) | > 100 | > 30 | 
Nc1cccc(S(=O)(=O)N2CCCCC2C(=O)OCCCc2cccnc2)c1 (stereo not drawn) | > 100 | 0.32 | 
COc1cc(CCCOC(=O)C2CCCCN2S(=O)(=O)c2cccc(N)c2)cc(OC)c1OC (stereo not drawn) | > 100 | 0.26 | 
COc1cc(CCCOC(=O)C2CCCCN2S(=O)(=O)c2ccccc2)cc(OC)c1OC (stereo not drawn) |  | 0.12 | 
CCOC(=O)C1CCCCN1S(=O)(=O)Cc1ccccc1 (stereo not drawn) | 87 | 2.6 | 
CO[C@H]1C[C@@H]2CC[C@@H](C)[C@@](O)(O2)C(=O)C(=O)N2CCCC[C@H]2C(=O)O[C@H]([C@H](C)C[C@@H]2CC[C@@H](O)[C@H](OC)C2)CC(=O)[C@H](C)/C=C(\C)[C@@H](O)[C@@H](OC)C(=O)[C@H](C)C[C@H](C)/C=C/C=C/C=C/1C |  |  | Activity (Legionella pneumophila [3]): Active; Activity (Legionella pneumophila [4]): Active; Activity (Escherichia coli): Active
CCOC(=O)C1CCCCN1C(=O)C(=O)C(C)CC (stereo not drawn) | > 100 | > 30 | 
CCC(C)C(=O)C(=O)N1CCCCC1C(=O)OCCCc1cc(OC)c(OC)c(OC)c1 (stereo not drawn) | > 100 | 4.2 | 
COc1cc(CCCOC(=O)C2CCCCN2S(=O)(=O)c2cccc([N+](=O)[O-])c2)cc(OC)c1OC (stereo not drawn) | > 100 | 0.07 | 
O=C(OCCCc1cccnc1)C1CCCCN1S(=O)(=O)c1cccc([N+](=O)[O-])c1 (stereo not drawn) | 32 | 0.15 | 
COc1cc(CCCOC(=O)C2CCCCN2S(=O)(=O)Cc2ccccc2)cc(OC)c1OC (racemic) |  | 0.2 | 
CCOC(=O)C1CCCCN1S(=O)(=O)c1ccccc1 (stereo not drawn) | > 100 | 3.1 | 
COc1cc(CCCOC(=O)[C@@H]2CCCCN2S(=O)(=O)Cc2ccccc2)cc(OC)c1OC |  | 0.2 | Ki [5]: 0.23 µM; Activity (Legionella pneumophila [3]): inactive
CCOC(=O)C1CCCCN1S(=O)(=O)c1cccc([N+](=O)[O-])c1 (stereo not drawn) | > 100 | 2.8 | 
